Experiments:
Type in all cases: functional
[1] = organism: Rattus norvegicus; assay: In vitro efficacy to stimulate [3H]NE in rat hippocampus
In short: (§1)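 Release of [3H]DA (striatum) or [3H]NE (hippocampus, prefrontal cortex) from rat brain slice preparations stimulated by test compound at 300 μM. […] Mean ± SD of 3–6 experiments.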

[2] = test system: Rattus norvegicus; assay: Acetylcholine release data in […] rats when compound was administered subcutaneously at dose of 40 mg/kg; details: route subcutaneous
In short: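 In vivo acetylcholine release from hippocampus of freely moving Sprague–Dawley rats after subcutaneous dosing. […] Mean ± SEM of 2–6 independent experiments, compared against saline control by two-way repeated measures ANOVA with Student–Newman–Keuls post-hoc test.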

[3] = organism: Rattus norvegicus; assay: In vitro efficacy to stimulate the release of [3H]dopamine from rat striatal slices; in short: as §1
[4] = organism: Rattus norvegicus; assay: In vitro efficacy to stimulate [3H]NE in rat prefrontal cortex membrane slice; in short: as §1
[5] = test system: Rattus norvegicus; assay: Acetylcholine release data in […] rats when compound was administered subcutaneously at dose of 40(mg/Kg)
[6] = organism: Rattus norvegicus; assay: In vitro efficacy to stimulate [3H]-dopamine from brain slice preparations
In short: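 Striatal brain slices stimulated with test compound at 300 μM; [3H]dopamine release measured. […] Mean ± SD of 3–6 experiments.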

SMILES | Efficacy [1] | Activity [2] | Efficacy [3] | Efficacy [4] | Activity [5] | Efficacy [6]
CN1CCCC1CCSc1ccc(O)cc1 (configuration not stated) | 0.2 | 12 | 6.5 | 0.6 |  | 
CN1CCC[C@H]1c1cccnc1 [NICOTINE] | 1 |  | 1 | 1 |  | 
CN1CCCC1CCSc1ccccc1 (configuration not stated) |  |  |  |  | 0.6 | 1.5
CN1CCC[C@H]1CCSc1ccc(O)cc1 | 0.3 | 13 | 4.3 | 0.35 |  | 
CN1CCC[C@@H]1CCSc1ccc(O)cc1 | 0.2 | 10 | 4.1 | 0.3 |  | 

From ChEMBL document CHEMBL1132158, “4-[[2-(1-Methyl-2-pyrrolidinyl)ethyl]thio]phenol hydrochloride (SIB-1553A): a novel cognitive enhancer with selectivity for neuronal nicotinic acetylcholine receptors” (J Med Chem, 1999)
